{"data": "Assay results from different studies", "observed": "enzyme activity", "action": "inhibitor", "rep main protease": "Replicase polyprotein 1ab, main protease (rep, Severe acute respiratory syndrome coronavirus 2, UniProt P0DTD1)", "rep papain-like protease": "Replicase polyprotein 1ab, papain-like protease (rep, Severe acute respiratory syndrome coronavirus 2, UniProt P0DTD1)", "note": "Compare with care: the assays were run in different laboratories."}
{"SMILES": "Cc1cc(OCc2ccccc2)c2c(c1)C(=O)C=CC2=O", "target": "rep main protease", "tested at": "0.1 µM", "inhibition": "28.1%"}
{"SMILES": "Oc1cc2c(cc1O)[C@H]1c3ccccc3CN[C@@H]1CC2 (racemic)", "target": "rep main protease", "tested at": "20 µM", "inhibition": "-15.1%"}
{"SMILES": "O=C(Oc1cc([N+](=O)[O-])ccc1F)c1cccc2[nH]ccc12", "target": "rep main protease", "technique": "fluorescence", "tested at": "10 µM", "pH": "pH 7.2", "inhibition": "2%"}
{"SMILES": "O=C(O)[C@H]1O[C@@H](Oc2cc3oc(-c4ccc(O)cc4)cc(=O)c3c(O)c2O)[C@H](O)[C@@H](O)[C@@H]1O", "target": "rep papain-like protease", "tested at": "50 µM", "inhibition": "41.8%"}
{"SMILES": "Cc1cc(NC(=O)c2cc3c(=O)n4cccc(C)c4nc3n2C)ccc1Br", "target": "rep main protease", "tested at": "10 µM", "inhibition": "30%"}
{"SMILES": "COc1c(-c2ccc(O)c(CC=C(C)C)c2)oc2cc(O)cc(O)c2c1=O", "target": "rep main protease", "tested at": "8 µM", "inhibition": "16.9%"}
{"SMILES": "O=C(O)c1cc(O)c2c(c1)C(=O)c1cccc(O)c1C2=O", "target": "rep main protease", "tested at": "10 µM", "inhibition": "7.8%"}
{"SMILES": "O=C(NC[C@H](NC(=O)c1cncc2ccccc12)c1ccc2ccccc2c1)c1cnc[nH]1", "target": "rep main protease", "tested at": "5 µM", "inhibition": "18.9%"}
{"SMILES": "Cc1ccc(NC2C=CS(=O)(=O)C2)cc1 (stereo not drawn)", "target": "rep main protease", "tested at": "20 µM", "inhibition": "2.03%"}
{"SMILES": "CCOC(=O)COc1cc(C)cc2c1C(=O)C=CC2=O", "target": "rep main protease", "tested at": "10 µM", "inhibition": "97.5%"}
{"SMILES": "Cc1ncc(/C=C\\C(=O)NC[C@@H]2CC3(CCC3)CN2C(=O)[C@@H]2CC(=O)NC(=O)N2)c(=O)[nH]1", "target": "rep main protease", "tested at": "5 µM", "inhibition": "16.1%"}
{"SMILES": "O=C(Oc1cncc(Cl)c1)c1cc2c(Cl)cc(Cl)cc2[nH]1", "target": "rep main protease", "technique": "fluorescence", "tested at": "10 µM", "pH": "pH 7.2", "inhibition": "100%"}
{"SMILES": "CC(C(=O)NC[C@H](NC(=O)c1[nH]nc2nc[nH]c(=O)c12)c1ccc2ccccc2c1)=C1CCC1", "target": "rep main protease", "tested at": "5 µM", "inhibition": "15.1%"}
{"SMILES": "COc1c(O)cc(O)c2c(=O)cc(-c3ccccc3)oc12", "target": "rep papain-like protease", "tested at": "50 µM", "inhibition": "52%"}
{"SMILES": "O=C(/C=C/c1ccc(O)c(O)c1)O[C@@H]1C[C@](O)(C(=O)O)C[C@@H](O)[C@H]1O", "target": "rep main protease", "technique": "FRET", "tested at": "10 µM", "time": "10 min", "inhibition": "< 25%"}
{"SMILES": "Cc1ccc(NC(=O)c2cc3c(=O)n4cccc(C)c4nc3n2C)cc1Cl", "target": "rep main protease", "tested at": "100 µM", "inhibition": "37%"}
{"SMILES": "O=C1C=CC(=O)c2ccccc21", "target": "rep main protease", "tested at": "0.1 µM", "inhibition": "25%"}
{"SMILES": "O=c1cc(-c2ccc(O)cc2)oc2cc(O)c(O)c(O)c12", "target": "rep main protease", "tested at": "100 µM", "inhibition": "102%"}
{"SMILES": "O=C(CCc1ccccc1)Nc1ccc2c(c1)C(=O)OC2", "target": "rep main protease", "tested at": "20 µM", "inhibition": "-0.804%"}
{"SMILES": "C[C@@H]1O[C@@H](OC[C@H]2O[C@@H](OCCc3ccc(O)c(O)c3)[C@H](OC(=O)/C=C/c3ccc(O)c(O)c3)[C@@H](O)[C@@H]2O)[C@H](O)[C@H](O)[C@H]1O", "target": "rep papain-like protease", "tested at": "50 µM", "inhibition": "2.5%"}
{"SMILES": "Cn1c(C(=O)Nc2ccc(Cl)cc2)cc2c(=O)n3ccccc3nc21", "target": "rep main protease", "tested at": "100 µM", "inhibition": "33%"}
{"SMILES": "CCOC(=O)c1ccc(OC(=O)CCCCCNC(=N)N)cc1", "target": "rep main protease", "tested at": "10 µM", "inhibition": "3%"}
{"SMILES": "COc1cc(/C=C/C(=O)CC(=O)/C=C/c2ccc(O)c(OC)c2)ccc1O", "target": "rep main protease", "technique": "FRET", "tested at": "10 µM", "time": "10 min", "inhibition": "> 50%"}
{"SMILES": "COc1cc(C)cc2c1C(=O)C=CC2=O", "target": "rep main protease", "tested at": "0.1 µM", "inhibition": "-4.4%"}
{"SMILES": "CC[PH](CC)(CC)[Au][S][C@@H]1O[C@H](COC(C)=O)[C@@H](OC(C)=O)[C@H](OC(C)=O)[C@H]1OC(C)=O", "target": "rep main protease", "tested at": "20 µM", "inhibition": "100%"}
{"SMILES": "CN(C(=O)[C@H](Cc1ccccc1)NC(=O)[C@@H](NC(=O)OCc1ccccc1)C(C)(C)C)N(C#N)CCC(N)=O", "target": "rep main protease", "technique": "fluorescence", "tested at": "50 µM", "pH": "pH 7.2", "inhibition": "100%"}
{"SMILES": "CC(=O)Nc1ccc(C2NN=C(c3ccc(C(F)(F)F)cn3)N2)cc1 (stereo not drawn)", "target": "rep main protease", "tested at": "20 µM", "inhibition": "4.63%"}
{"SMILES": "Cc1cccn2c(=O)c3cc(C(=O)Nc4ccc(N(C)C)cc4)n(C)c3nc12", "target": "rep main protease", "tested at": "10 µM", "inhibition": "8.7%"}
{"SMILES": "Cc1cccc(NC2CS(=O)(=O)CC2O)c1 (stereo not drawn)", "target": "rep main protease", "tested at": "20 µM", "inhibition": "7.43%"}
{"SMILES": "COC(=O)C1=CO[C@@H](O[C@@H]2O[C@H](CO)[C@@H](O)[C@H](O)[C@H]2O)[C@@H]2[C@@H](C)[C@@H](O)C[C@H]12", "target": "rep main protease", "tested at": "100 µM", "inhibition": "10.6%"}
{"SMILES": "C=C[C@@H]1C[C@]1(NC(=O)[C@@H]1C[C@@H]2CN1C(=O)[C@H](C(C)(C)C)NC(=O)O[C@@H]1C[C@H]1CCCCCc1nc3ccc(OC)cc3nc1O2)C(=O)NS(=O)(=O)C1CC1.O", "target": "rep main protease", "tested at": "20 µM", "inhibition": "1.19%"}
{"SMILES": "Cn1c(C(=O)Nc2ccc3c(c2)OCCO3)cc2c(=O)n3ccccc3nc21", "target": "rep main protease", "tested at": "10 µM", "inhibition": "42%"}
{"SMILES": "Cc1ccc2nc(Cl)c(/C=N/NC(=O)c3ccncc3)cc2c1", "target": "rep papain-like protease", "tested at": "100 µM", "inhibition": "38.4%"}
{"SMILES": "COc1cc([C@H]2OC[C@H]3[C@@H]2CO[C@H]3c2ccc(OC)c(OC)c2)ccc1O", "target": "rep main protease", "tested at": "100 µM", "inhibition": "11.4%"}
{"SMILES": "O=C(NC[C@H](NC(=O)c1cn[nH]c1-c1ccccn1)c1ccc2ccccc2c1)c1cn[nH]c1", "target": "rep main protease", "tested at": "5 µM", "inhibition": "10.7%"}
{"SMILES": "Cc1ccc(-n2cccc2)c(NC(=O)Nc2ccccc2C(F)(F)F)c1", "target": "rep main protease", "tested at": "20 µM", "inhibition": "11.4%"}
{"SMILES": "CC(=O)Nc1ccc(-c2cnc(/N=C\\c3cc4ccccc4nc3Cl)s2)cc1", "target": "rep papain-like protease", "tested at": "10 µM", "inhibition": "39%"}
{"SMILES": "C/C=C1\\C(OC2OC(CO)C(O)C(O)C2O)OC=C(C(=O)OC)C1CC(=O)OCCc1ccc(O)c(O)c1 (stereo not drawn)", "target": "rep main protease", "tested at": "20 µM", "inhibition": "93.8%"}
{"SMILES": "CCc1ccc(NC(=O)c2cc3c(=O)n4ccccc4nc3n2C)cc1", "target": "rep main protease", "tested at": "100 µM", "inhibition": "49%"}
{"SMILES": "O=c1oc2c(O)c(O)cc3c(=O)oc4c(O)c(O)cc1c4c23", "target": "rep main protease", "technique": "FRET", "tested at": "10 µM", "time": "10 min", "inhibition": "> 50%"}
{"SMILES": "Cc1ccc(NC(=O)Nc2cccnc2)cc1Cl", "target": "rep main protease", "tested at": "20 µM", "inhibition": "-7.73%"}
{"SMILES": "O=C1C=C(O)C(=O)c2ccccc21", "target": "rep main protease", "tested at": "10 µM", "inhibition": "-1.7%"}
{"SMILES": "COc1ccc(/C=C\\C(=O)NC(=S)Nc2ccc(S(=O)(=O)NC(N)=O)cc2)cc1OC", "target": "rep main protease", "tested at": "100 µg/mL", "inhibition": "0%"}
{"SMILES": "O=c1c(O)c(-c2ccc(O)cc2)oc2cc(O)cc(O)c12", "target": "rep main protease", "tested at": "20 µM", "inhibition": "12%"}
{"SMILES": "O=C(/C=C/c1ccc(O)c(O)c1)OC1CC(OC(=O)/C=C/c2ccc(O)c(O)c2)(C(=O)O)CC(O)C1O (stereo not drawn)", "target": "rep main protease", "tested at": "10 µM", "inhibition": "27.8%"}
{"SMILES": "Cc1cccc2cc(/C=N\\c3ccc(-c4nc5ccccc5[nH]4)cc3)c(Cl)nc12", "target": "rep papain-like protease", "tested at": "100 µM", "inhibition": "44.9%"}
{"SMILES": "C/N=c1\\nc(-c2ccccc2)n(-c2ccccc2)s1", "target": "rep main protease", "tested at": "20 µM", "inhibition": "96.7%"}
{"SMILES": "O=C1C=CC(=O)c2c(O)cccc21", "target": "rep main protease", "tested at": "10 µM", "inhibition": "102%"}
{"SMILES": "Clc1nc2ccccc2cc1/C=N\\c1ccc(-c2nc3ccccc3[nH]2)cc1", "target": "rep papain-like protease", "tested at": "10 µM", "inhibition": "3.9%"}
{"SMILES": "O=C1c2cccc(O)c2C(=O)c2c(O)cc(CO)cc21", "target": "rep main protease", "tested at": "10 µM", "inhibition": "10.1%"}
{"SMILES": "COc1cc(C[C@@H](C)[C@@H](C)Cc2cc(O)c(OC)c(OC)c2)cc(O)c1OC", "target": "rep papain-like protease", "technique": "FRET", "tested at": "8 µM", "inhibition": "51.4%"}
